Here are results for three compounds from ChEMBL document CHEMBL3785062, “Preparation and Evaluation of Radiolabeled Antibody Recruiting Small Molecules That Target Prostate-Specific Membrane Antigen for Combined Radiotherapy and Immunotherapy” (J Med Chem, 2016).

Data set [1] concerns LNCaP. The experiment in a line: Drug internalization in PSMA expressing human LNCAP cells at 5 nM incubated for 2 hrs at 37 degC measured for 10 mins by gamma counting analysis. Conditions: 0.005 µM; call rule not given here. The data set is classed as ADME, cell-based.
In data set [2] the test system is LNCaP. The experiment in a line: Drug internalization in PSMA expressing human LNCAP cells at 5 nM incubated for 2 hrs at 4 degC measured for 10 mins by gamma counting analysis. The data set is classed as ADME, cell-based. Conditions: 0.005 µM.
Data set [3] relates to Kidney. The experiment in a line: Drug uptake in kidney of human LNCAP cells xenografted NCR nu/nu mouse at 0.19 to 0.36 MBq, iv at 6 hrs. The data set is classed as ADME, organism-based. The conditions noted are these: in vivo. In outline: (§1)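 NCr nu/nu male mice carrying subcutaneous right-flank LNCaP xenografts (2 × 10^6 cells in Matrigel:DPBS), used 4–7 weeks after inoculation. Tail-vein injection of 0.19–0.36 MBq 125I tracer in 0.9% saline. Killed at 1 and 6 h; tissues collected and counted, expressed as %ID/g ± SEM. Group sizes n = 2–3.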

Data set [4] can be described thus: Drug uptake in small intestine of human LNCAP cells xenografted NCR nu/nu mouse at 0.19 to 0.36 MBq, iv at 1 hr. The data set is classed as ADME, organism-based. The conditions noted are these: in vivo. An outline of the steps:
as §1
A general note: A xenograft is tissue or cells of one species grown in another, often human tumour cells in immunodeficient mice.

Data set [5] concerns Tumour. The experiment in a line: Drug uptake in tumor of human LNCAP cells xenografted NCR nu/nu mouse at 0.19 to 0.36 MBq, iv at 1 hr. Conditions: in vivo. The data set is classed as ADME, organism-based, Neoplasm. An outline of the steps:
as §1

The test system of data set [6] is Tumour. The experiment in a line: Drug uptake in tumor of human LNCAP cells xenografted NCR nu/nu mouse at 0.19 to 0.36 MBq, iv at 6 hrs. The data set is classed as ADME, organism-based, Neoplasm. Conditions: in vivo. An outline of the steps: as §1
Data set [7] in a line: Drug uptake in small intestine of human LNCAP cells xenografted NCR nu/nu mouse at 0.19 to 0.36 MBq, iv at 6 hrs. The data set is classed as ADME, organism-based. Conditions: in vivo. In outline: as §1
Data set [8] in a line: Ratio of drug level in tumor to blood in human LNCAP cells xenografted NCR nu/nu mouse at 0.19 to 0.36 MBq, iv at 1 hr. The data set is classed as ADME, organism-based. An outline of the steps: as §1
Data set [9] in a line: Ratio of drug level in tumor to blood in human LNCAP cells xenografted NCR nu/nu mouse at 0.19 to 0.36 MBq, iv at 6 hrs. The data set is classed as ADME, organism-based. An outline of the steps:
as §1

Data set [10] is described as follows: Drug uptake in gall bladder of human LNCAP cells xenografted NCR nu/nu mouse at 0.19 to 0.36 MBq, iv at 6 hrs. The data set is classed as ADME, organism-based. An outline of the steps: as §1
A further data set deals with Blood. The experiment in a line: Drug uptake in blood of human LNCAP cells xenografted NCR nu/nu mouse at 0.19 to 0.36 MBq, iv at 1 hr. The data set is classed as ADME, organism-based. The conditions noted are these: in vivo. An outline of the steps:
as §1

Data set [11] deals with Kidney. The data set can be described thus: Drug uptake in kidney of human LNCAP cells xenografted NCR nu/nu mouse at 0.19 to 0.36 MBq, iv at 1 hr. The data set is classed as ADME, organism-based. The conditions noted are these: in vivo. In outline: as §1
Data set [12] can be described thus: Drug uptake in gall bladder of human LNCAP cells xenografted NCR nu/nu mouse at 0.19 to 0.36 MBq, iv at 1 hr. The data set is classed as ADME, organism-based. Conditions: in vivo. In outline: as §1
Data set [13] in a line: Stability of compound in saline up to 48 hrs. The data set is classed as physicochemical. Conditions: buffer.
The subject of data set [14] is LNCaP. The data set can be described thus: Drug internalization in PSMA expressing human LNCAP cells at 10 nM incubated for 2 hrs at 37 degC measured for 10 mins by gamma counting analysis. The data set is classed as ADME, cell-based. Conditions: 0.01 µM.
The nature of data set [15]: Drug uptake in thyroid gland of human LNCAP cells xenografted NCR nu/nu mouse at 0.19 to 0.36 MBq, iv at 1 to 6 hrs. The data set is classed as ADME, organism-based. The conditions noted are these: in vivo. In outline: as §1
For data set [16], the system named is LNCaP. The experiment in a line: Drug internalization in PSMA expressing human LNCAP cells at 10 nM incubated for 2 hrs at 4 degC measured for 10 mins by gamma counting analysis. The data set is classed as ADME, cell-based. Conditions: 0.01 µM.
Data set [17] is described as follows: Chemical stability in solid state at -10 degC. The data set is classed as physicochemical.

Turning to `O=C(O)CC[C@H](NC(=O)N[C@@H](CCCCNC(=O)Cn1cc([125I])nn1)C(=O)O)C(=O)O`, the Drug uptake entry is on record as “Active” in the data set with LNCaP [1] and “Not Active” with LNCaP [2].
For orientation: Kp means tissue or fluid exposure divided by exposure in the circulation. In the case of `O=C(O)CC[C@H](NC(=O)N[C@@H](CCCCNC(=O)Cn1nnc([125I])c1CNc1ccc([N+](=O)[O-])cc1[N+](=O)[O-])C(=O)O)C(=O)O`, the Drug uptake in the data set on Kidney [3] came to 66.46 % ID/g; in data set [4] it was 47.37 % ID/g; with Tumour [5], 12.21 % ID/g; with Tumour [6], 9.8 % ID/g; in [7], 2.18 % ID/g; in the data set with Blood, 0.36 % ID/g. Besides, the Drug uptake is recorded as 68.35 % ID/g with Kidney [11] and 92.46 % ID/g in data set [12]. Also, the Kp at 1 h in data set [8] was determined as 35. Moreover, the Kp at 6 h in [9] was 59. Also, the tissue uptake at 6 h in data set [10] (NCR nu/nu, gall bladder, read-out: Drug uptake) is 7.89 %ID/g.
For `O=C(O)CC[C@H](NC(=O)N[C@@H](CCCCNC(=O)Cn1nnc(COCCOCCOCCOCCOCCOCCOCCOCCNc2ccc([N+](=O)[O-])cc2[N+](=O)[O-])c1[125I])C(=O)O)C(=O)O`, the Stability entry is “Stable” in [13] and 3 weeks in [17]. Moreover, the Drug uptake entry in the data set on LNCaP [14] is “Active”; in the data set with Tumour [5] it was 3.01 % ID/g; in the data set on Tumour [6] it was 3.24 % ID/g; in data set [15], “Active”; with LNCaP [16], “Not Active”; in [10] (in vivo, 6 h), “Not Active”. Further, the Drug uptake result in data set [12] is “Active”. The Kp at 1 h in data set [8] came to 10. Besides, the Kp at 6 h in data set [9] was determined as 3.4.
